Test results: ChEMBL document CHEMBL2384929, “Synthesis and biological evaluation of fluoro analogues of antimitotic phenstatin” (Bioorg Med Chem, 2013)

Key:
[1] = Inhibition of sheep brain tubulin assembly by DAPI staining-based fluorescence assay; parameters: species or system Ovis aries
Method in brief: (§1)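 Tubulin from sheep brain, purified by two assembly–disassembly cycles, at about 2–3 mg/mL in 0.1 M MES, 0.5 mM MgCl2, 1 mM EGTA, 1 mM GTP, pH 6.6. Assembly followed by DAPI fluorescence at 37 °C. Single-point inhibition tested at 100 µM. IC50 is the concentration halving the assembly rate relative to no compound, mean of two experiments, with reference inhibitors run the same day.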

K562 = test: Cytotoxicity against human K562 cells assessed as growth inhibition after 48 hrs by SRB assay; type: functional; conditions: K562, 48 h
Method in brief: (§2)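 Run in the NCI 60 human tumour cell line panel. Cells exposed for 48 h, growth read by sulforhodamine B. Compounds were first screened at a single 10 µM dose, and those meeting preset threshold inhibition criteria went on to the 5-dose screen. GI50 is the molar concentration giving 50% growth inhibition.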

NCI-H23 = test: Cytotoxicity against human NCI-H23 cells assessed as growth inhibition after 48 hrs by SRB assay; type: functional; conditions: NCI-H23, 48 h; method in brief: as §2
PC-3 = test: Cytotoxicity against human PC3 cells assessed as growth inhibition after 48 hrs by SRB assay; type: functional; conditions: PC-3, 48 h; method in brief: as §2
SF-539 = test: Cytotoxicity against human SF539 cells assessed as growth inhibition after 48 hrs by SRB assay; type: functional; conditions: SF-539, 48 h; method in brief: as §2
Hs-578T = test: Cytotoxicity against human Hs578T cells assessed as growth inhibition after 48 hrs by SRB assay; type: functional; method in brief: as §2
KM12 = test: Cytotoxicity against human KM12 cells assessed as growth inhibition after 48 hrs by SRB assay; type: functional; conditions: KM12, 48 h; method in brief: as §2
RXF 393 = test: Cytotoxicity against human RXF393 cells assessed as growth inhibition after 48 hrs by SRB assay; type: functional; conditions: RXF 393, 48 h; method in brief: as §2
HL-60(TB) = test: Cytotoxicity against human HL-60(TB) cells assessed as growth inhibition after 48 hrs by SRB assay; type: functional; conditions: HL-60, 48 h
Method in brief: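 NCI 60-human-cancer-cell-line screen; only compounds meeting predetermined threshold inhibition criteria in the single-dose test went on to the 5-dose screen. Cells exposed for 48 h and growth read by sulforhodamine B assay. GI50 is the molar concentration giving 50% growth inhibition of tumour cells.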

SNB-19 = test: Cytotoxicity against human SNB19 cells assessed as growth inhibition after 48 hrs by SRB assay; type: functional; conditions: SNB-19, 48 h; method in brief: as §2
NCI-H522 = test: Cytotoxicity against human NCI-H522 cells assessed as growth inhibition after 48 hrs by SRB assay; type: functional; conditions: NCI-H522, 48 h; method in brief: as §2
MDA-MB-435 = test: Cytotoxicity against human MDA-MB-435 cells assessed as growth inhibition after 48 hrs by SRB assay; type: functional; conditions: MDA-MB-435, 48 h; method in brief: as §2
M14 = test: Cytotoxicity against human M14 cells assessed as growth inhibition after 48 hrs by SRB assay; type: functional; conditions: M14, 48 h; method in brief: as §2
BT-549 = test: Cytotoxicity against human BT549 cells assessed as growth inhibition after 48 hrs by SRB assay; type: functional; conditions: BT-549, 48 h; method in brief: as §2
HCT-15 = test: Cytotoxicity against human HCT15 cells assessed as growth inhibition after 48 hrs by SRB assay; type: functional; conditions: HCT-15, 48 h; method in brief: as §2
SR = test: Cytotoxicity against human SR cells assessed as growth inhibition after 48 hrs by SRB assay; type: functional; method in brief: as §2
NCI/ADR-RES = test: Cytotoxicity against human NCI/ADR-RES cells assessed as growth inhibition after 48 hrs by SRB assay; type: functional; method in brief: as §2
OVCAR-3 = test: Cytotoxicity against human OVCAR3 cells assessed as growth inhibition after 48 hrs by SRB assay; type: functional; conditions: OVCAR-3, 48 h; method in brief: as §2
SNB-75 = test: Cytotoxicity against human SNB75 cells assessed as growth inhibition after 48 hrs by SRB assay; type: functional; conditions: SNB-75, 48 h; method in brief: as §2
DU-145 = test: Cytotoxicity against human DU145 cells assessed as growth inhibition after 48 hrs by SRB assay; type: functional; conditions: DU-145, 48 h; method in brief: as §2
SF-268 = test: Cytotoxicity against human SF268 cells assessed as growth inhibition after 48 hrs by SRB assay; type: functional; conditions: SF-268, 48 h; method in brief: as §2
CCRF-CEM = test: Cytotoxicity against human CCRF-CEM cells assessed as growth inhibition after 48 hrs by SRB assay; type: functional; method in brief: as §2
Ovis aries = species on record: Ovis aries; test: Inhibition of sheep brain tubulin assembly at 100 uM by DAPI staining-based fluorescence assay; method in brief: as §1
SK-OV-3 = test: Cytotoxicity against human SKOV3 cells assessed as growth inhibition after 48 hrs by SRB assay; type: functional; conditions: SK-OV-3, 48 h; method in brief: as §2
Malme-3M = test: Cytotoxicity against human MALME-3M cells assessed as growth inhibition after 48 hrs by SRB assay; type: functional; method in brief: as §2
SW-620 = test: Cytotoxicity against human SW620 cells assessed as growth inhibition after 48 hrs by SRB assay; type: functional; conditions: SW-620, 48 h; method in brief: as §2
MDA-MB-231 = test: Cytotoxicity against human MDA-MB-231 cells assessed as growth inhibition after 48 hrs by SRB assay; type: functional; conditions: MDA-MB-231, 48 h; method in brief: as §2
SN12C = test: Cytotoxicity against human SN12C cells assessed as growth inhibition after 48 hrs by SRB assay; type: functional; method in brief: as §2
NCI-H460 = test: Cytotoxicity against human NCI-H460 cells assessed as growth inhibition after 48 hrs by SRB assay; type: functional; conditions: NCI-H460, 48 h; method in brief: as §2
ACHN = test: Cytotoxicity against human ACHN cells assessed as growth inhibition after 48 hrs by SRB assay; type: functional; method in brief: as §2

Structure (SMILES) | IC50 [1] | GI50 (K562) | GI50 (NCI-H23) | GI50 (PC-3) | GI50 (SF-539) | GI50 (Hs-578T) | GI50 (KM12) | GI50 (RXF 393) | GI50 (HL-60(TB)) | GI50 (SNB-19) | GI50 (NCI-H522) | GI50 (MDA-MB-435) | GI50 (BT-549) | GI50 (HCT-15) | GI50 (SR) | GI50 (NCI/ADR-RES) | GI50 (OVCAR-3) | GI50 (DU-145) | inhibition (Ovis aries) | GI50 (NCI-H460) | also measured
COc1ccc(C(=O)c2cc(OC)c(OC)c(OC)c2N)cc1F | 2000 nM |  |  |  |  |  |  |  |  |  |  |  |  |  |  |  |  |  |  |  | 
C=C(c1cc(OC)c(OC)c(OC)c1)c1cc(OC)c(F)cc1OC |  | 340 nM | 2200 nM | 2240 nM | 2160 nM | 2190 nM | 568 nM | 2160 nM | 273 nM | 3300 nM | 601 nM | 260 nM | 4120 nM | 666 nM | 455 nM | 375 nM | 521 nM | 2440 nM | 44% | 1220 nM | GI50 (M14): 547 nM; GI50 (SNB-75): 920 nM; GI50 (SF-268): 2670 nM; GI50 (CCRF-CEM): 1100 nM; GI50 (SK-OV-3): 1050 nM; GI50 (Malme-3M): > 10000 nM; GI50 (SW-620): 587 nM; GI50 (MDA-MB-231): 945 nM; GI50 (SN12C): 498 nM; GI50 (ACHN): 6540 nM
COc1ccc(C(=O)c2cc(F)c(F)c(OC)c2F)c(OC)c1N | 29200 nM | 1830 nM | 30700 nM | 10200 nM | 3590 nM | 3780 nM | 890 nM | 4510 nM | 3690 nM | 5470 nM | 752 nM | 407 nM | 34100 nM | 2980 nM | 961 nM | 1670 nM | 2090 nM | 3910 nM | 89% | 3000 nM | GI50 (SNB-75): 1700 nM; GI50 (SF-268): 6540 nM; GI50 (CCRF-CEM): 3350 nM; GI50 (SK-OV-3): 8370 nM; GI50 (Malme-3M): 11500 nM; GI50 (SW-620): 2840 nM; GI50 (MDA-MB-231): 8550 nM; GI50 (SN12C): 5810 nM; GI50 (ACHN): 7900 nM
COc1ccc(C(=O)c2cc(OC)c(OC)c(OC)c2)cc1O [PHENSTATIN] | 3430 nM |  |  |  |  |  |  |  |  |  |  |  |  |  |  |  | 2 nM | 34 nM | 99% | 6 nM | 
C=C(c1ccc(OC)c(O)c1)c1cc(F)c(F)c(OC)c1F | 42200 nM | 37 nM | 385 nM | 140 nM | 31 nM | 52 nM | 47 nM | 176 nM | 23 nM | 67 nM | 25 nM | 19 nM | 61 nM | 45 nM | 15 nM | 38 nM | 217 nM | 139 nM | 77% | 343 nM | GI50 (M14): 38 nM; GI50 (SNB-75): 55 nM; GI50 (SF-268): 75 nM; GI50 (CCRF-CEM): 37 nM; GI50 (SK-OV-3): 94 nM; GI50 (Malme-3M): 44 nM; GI50 (SW-620): 45 nM; GI50 (MDA-MB-231): 94 nM; GI50 (SN12C): 209 nM; GI50 (ACHN): 67 nM
COc1ccc(C(=O)c2ccc(OC)c(NC(C)=O)c2OC)cc1F |  |  |  |  |  |  |  |  |  |  |  |  |  |  |  |  |  |  | 3% |  | 
COc1ccc(C(=O)c2cc(F)c(F)c(OC)c2F)cc1OC(=O)CCl |  |  |  |  |  |  |  |  |  |  |  |  |  |  |  |  |  |  | 46% |  | 
COc1cc(C(=O)c2cc(OC)c(OC)c(OC)c2)c(OC)cc1F | 24000 nM | 46 nM | 421 nM | 207 nM | 164 nM | 194 nM | 50 nM | 144 nM | 203 nM | 419 nM | 102 nM | 25 nM | 365 nM | 55 nM | 43 nM | 68 nM | 45 nM | 257 nM | 77% | 115 nM | GI50 (M14): 72 nM; GI50 (SNB-75): 109 nM; GI50 (SF-268): 748 nM; GI50 (CCRF-CEM): 192 nM; GI50 (SK-OV-3): 213 nM; GI50 (Malme-3M): 433 nM; GI50 (SW-620): 63 nM; GI50 (MDA-MB-231): 388 nM; GI50 (SN12C): 602 nM; GI50 (ACHN): 693 nM
COc1cc([C@@H]2c3cc4c(cc3C[C@H]3COC(=O)[C@@H]32)OCO4)cc(OC)c1OC [DESOXYPODOPHYLLOTOXIN] | 1760 nM |  |  |  |  |  |  |  |  |  |  |  |  |  |  |  |  |  | 100% |  | 
COc1ccc(C(=O)c2cc(F)c(F)c(OC)c2F)cc1O | 28200 nM | 186 nM | 3750 nM | 3720 nM | 2470 nM | 1600 nM | 1030 nM | 2470 nM | 2020 nM | 4390 nM | 1340 nM | 285 nM | 3130 nM | 1760 nM | 969 nM | 789 nM | 1500 nM | 2080 nM | 88% | 2230 nM | GI50 (M14): 804 nM; GI50 (SNB-75): 1740 nM; GI50 (SF-268): 3850 nM; GI50 (CCRF-CEM): 3310 nM; GI50 (SK-OV-3): 2440 nM; GI50 (Malme-3M): 9530 nM; GI50 (SW-620): 703 nM; GI50 (MDA-MB-231): 2090 nM; GI50 (SN12C): 5160 nM; GI50 (ACHN): 6840 nM
COc1ccc(C(=O)c2cc(F)c(F)c(OC)c2F)c(O)c1O | 29200 nM |  |  |  |  |  |  |  |  |  |  |  |  |  |  |  |  |  | 93% |  | 
